Measurements pooled from the literature.
Compare with care: the assays were run in different laboratories.
Target: Receptor tyrosine-protein kinase erbB-2 (ERBB2, Homo sapiens, UniProt P04626)

N[C@@H]1CCN(c2nccc(-c3cnn4ncccc34)n2)C1
remaining binding (binding; 1 µM): 100%

CNC(=O)[C@@H]1CC[C@@H](n2c(-c3ccc4cnccc4c3)nc3ccc(C(=O)NCc4cccc(C(N)=O)c4)cc32)C1
remaining binding (binding, competition with immobilised ligand; 1 µM): 100%

O=C(c1ccc(Nc2nccc(-c3cc4ccccc4s3)n2)cc1)N1CCC(N2CCCC2)CC1
remaining binding (binding, competition with immobilised ligand; 1 µM): 90%

Cc1cnn2ncc(-c3ccnc(N(C)C)n3)c2c1
remaining binding (binding; 1 µM): 94%

O=C(NCC1CCOCC1)c1n[nH]cc1NC(=O)c1c(F)cccc1F
remaining binding (binding, competition with immobilised ligand; 1 µM): 90%

C[C@@H]1CN(c2ccc3ncc(-c4ccc5[nH]nc(C6CC6)c5c4)n3n2)C[C@H](C)O1
remaining binding (binding, competition with immobilised ligand; 0.5 µM): 68%

CC(=O)c1c(NS(C)(=O)=O)c2cc(-c3ccc(Cl)cc3)c(-c3ccc(Cl)cc3Cl)nc2n(C)c1=O
remaining binding (cell-free assay, competition with immobilised ligand; 1 µM): 100%

CC(C)(C)c1ccc(-c2nc(CBr)nn2-c2cccc(O)c2)cc1
remaining binding (cell-free assay, competition with immobilised ligand; 10 µM): 84%

CS(=O)(=O)N1CCCC(NC(=O)[C@H](CCC2CCCCC2)NC(=O)c2ccc(CNC(=O)c3cnc4ccccn34)cc2)C1 (stereo partly shown)
remaining binding (cell-free assay, competition with immobilised ligand; 0.1 µM): 100%

FC(F)(F)Oc1cccc(-c2cnc3ccc(-c4ccncc4)nn23)c1
remaining binding (cell-free assay, competition with immobilised ligand; 5 µM): 57%

COc1cc(-c2cn(C3CCc4ccccc4N(CC(F)(F)F)C3=O)nn2)ccc1-n1ccc(C)n1 (stereo not shown)
remaining binding (cell-free assay, competition with immobilised ligand; 1 µM): 100%

C=CC(=O)N1CCC(C(=O)NCC(=O)N2CCN(c3nc(-c4cnc(N)nc4C(F)F)nc(N4CCOCC4)n3)CC2)CC1
remaining binding (binding, competition with immobilised ligand; 1 µM): 70%

C[C@@H](c1cccc(C#N)c1)n1cc(Cl)cc(C(N)=O)c1=N
remaining binding (cell-free assay, competition with immobilised ligand; 1 µM): 96%

O=C(c1ccc(Nc2ncc(Cl)c(-c3ccc(Cl)s3)n2)cc1)N1CCC(N2CCCC2)CC1
remaining binding (binding, competition with immobilised ligand; 1 µM): 82%

C[C@@H]1CCN(c2nccc(-c3cnn4ncccc34)n2)C1
remaining binding (binding; 1 µM): 90%

Nc1cnc(N2CCc3cc(S(=O)(=O)Nc4c(F)cc(Cl)cc4F)cc(N4CCCC4=O)c32)nc1
remaining binding (cell-free assay, competition with immobilised ligand; 1 µM): 100%
